Laboratory results as given in ChEMBL document CHEMBL4402612, “Heterodimeric Analogues of the Potent Y1R Antagonist 1229U91, Lacking One of the Pharmacophoric C-Terminal Structures, Retain Potent Y1R Affinity and Show Improved Selectivity over Y4R” (J Med Chem, 2020).
Positions of bridges follow the written chain, without caps; N, C: chain ends. Non-standard residues stand in square brackets, D forms with d. Residues, ends and D or L forms follow the SMILES beside them. Chains are numbered I, II in the order given. Orn = NCCC[C@H](N)C(=O)O; Dab = NCC[C@H](N)C(=O)O; Dap = NC[C@H](N)C(=O)O

How the values were obtained:
[1] = molecular target: T1, Neuropeptide Y receptor type 4 (Homo sapiens, UniProt P50391); test: Displacement of (sCy5)-[Lys2 Arg4]-BVD15 from GFP-tagged Y4R in human HEK293T cells assessed as inhibitory constant incubated for 5 mins followed by (sCy5)-[Lys2 Arg4]-BVD15 addition and measured after 30 mins by fluorescence based assay; format: cell-based
Outline: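 Competitors (10^-10–10^-6 M) added in HBSS/0.1% BSA with H33342 for 5 min, then 100 nM final (sCy5)-[Lys²Arg⁴]-BVD15 for 30 min at 37 °C. Washed and imaged confocally; granule counts per cell. Non-specific binding with 100 nM PP.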

[2] = molecular target: T1, Neuropeptide Y receptor type 4; test: Agonist activity at Y4R in human HEK293T cells assessed as increase in beta-arrestin recruitment incubated for 60 mins by Hoechst 33342 dye based fluorescence analysis
[3] = organism: Homo sapiens; test: Selectivity index, ratio of Ki of GFP-tagged Y4R in human HEK293T cells to Ki GFP-tagged Y1R in human HEK293T cells; format: cell-based
Outline: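 Ratio of mean Ki values, Y4/Y1, from whole-cell competition binding in tetracycline-induced 293TR Y1-GFP or Y4-GFP cells. Tracer was 100 nM (sCy5)-[Lys²Arg⁴]-BVD15, added after 5 min competitor preincubation, then 30 min at 37 °C, with imaging read-out.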

[4] = molecular target: T1, Neuropeptide Y receptor type 4; test: Agonist activity at Y4R in human HEK293T cells assessed as increase in beta-arrestin recruitment incubated for 60 mins by Hoechst 33342 dye based fluorescence analysis relative to pancreatic polypeptide
[5] = molecular target: T2, Neuropeptide Y receptor type 1 (Homo sapiens, UniProt P25929); test: Displacement of (sCy5)-[Lys2 Arg4]-BVD15 from GFP-tagged Y1R in human HEK293T cells assessed as inhibitory constant incubated for 5 mins followed by (sCy5)-[Lys2 Arg4]-BVD15 addition and measured after 30 mins by fluorescence based assay; format: cell-based
T2 sequence (P25929 whole entry): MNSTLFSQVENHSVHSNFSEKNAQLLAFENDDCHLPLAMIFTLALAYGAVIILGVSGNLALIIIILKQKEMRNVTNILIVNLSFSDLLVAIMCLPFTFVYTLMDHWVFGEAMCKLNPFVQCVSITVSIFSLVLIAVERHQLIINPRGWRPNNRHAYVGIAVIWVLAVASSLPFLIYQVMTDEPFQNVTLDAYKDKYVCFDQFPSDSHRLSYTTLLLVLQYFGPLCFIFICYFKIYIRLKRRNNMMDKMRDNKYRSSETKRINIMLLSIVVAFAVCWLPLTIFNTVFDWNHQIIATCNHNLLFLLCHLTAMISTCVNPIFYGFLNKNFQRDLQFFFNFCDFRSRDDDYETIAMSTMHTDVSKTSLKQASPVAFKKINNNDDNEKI

T1 sequence (P50391 whole entry): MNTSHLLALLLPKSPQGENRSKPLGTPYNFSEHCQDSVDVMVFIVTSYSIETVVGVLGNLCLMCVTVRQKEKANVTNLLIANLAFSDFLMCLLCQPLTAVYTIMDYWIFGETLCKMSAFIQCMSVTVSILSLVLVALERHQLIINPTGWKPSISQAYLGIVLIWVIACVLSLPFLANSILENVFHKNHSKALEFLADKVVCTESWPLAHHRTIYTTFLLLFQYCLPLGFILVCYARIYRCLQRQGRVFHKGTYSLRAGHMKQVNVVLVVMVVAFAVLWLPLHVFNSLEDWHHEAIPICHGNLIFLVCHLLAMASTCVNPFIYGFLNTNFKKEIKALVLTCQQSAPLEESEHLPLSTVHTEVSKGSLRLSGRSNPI

Ki [1] [nM]	EC50 [2] [nM]	Rmax [4] [%]	Ki [5] [nM]	SMILES	Ratio Ki [3]
155	30.2	43.8	8.13	CC[C@H](C)[C@H](N)C(=O)N[C@H]1CCC(=O)NCC[C@@H](C(=O)N[C@@H](Cc2ccc(O)cc2)C(=O)N[C@@H](CCCNC(=N)N)C(=O)N[C@@H](CC(C)C)C(=O)N[C@@H](CCCNC(=N)N)C(=O)N[C@@H](Cc2ccc(O)cc2)C(N)=O)NC(=O)[C@@H]2CCCN2C(=O)[C@@H](NC(=O)[C@@H](N)[C@@H](C)CC)CCC(=O)NCC[C@@H](C(=O)N[C@@H](Cc2ccc(O)cc2)C(=O)N[C@@H](CCCNC(=N)N)C(=O)N[C@@H](CC(C)C)C(=O)N[C@@H](CCCNC(=N)N)C(=O)N[C@@H](Cc2ccc(O)cc2)C(N)=O)NC(=O)[C@@H]2CCCN2C1=O (I: H-IEP[Dab]YRLRY-NH2 / II: H-IEP[Dab]YRLRY-NH2; amide I:2-II:4, I:4-II:2)	19
158	23.4	56.4	25.1	CC[C@H](C)[C@H](N)C(=O)N[C@H]1CCC(=O)NCCCC[C@@H](C(=O)N[C@@H](Cc2ccc(O)cc2)C(=O)N[C@@H](CCCNC(=N)N)C(=O)N[C@@H](CC(C)C)C(=O)N[C@@H](CCCNC(=N)N)C(=O)N[C@@H](Cc2ccc(O)cc2)C(N)=O)NC(=O)[C@@H]2CCCN2C(=O)[C@@H](NC(=O)[C@@H](N)[C@@H](C)CC)CCC(=O)NCCCC[C@@H](C(=O)N[C@@H](Cc2ccc(O)cc2)C(=O)N[C@@H](CCCNC(=N)N)C(=O)N[C@@H](CC(C)C)C(=O)N[C@@H](CCCNC(=N)N)C(=O)N[C@@H](Cc2ccc(O)cc2)C(N)=O)NC(=O)[C@@H]2CCCN2C1=O (I: H-IEPKYRLRY-NH2 / II: H-IEPKYRLRY-NH2; amide I:2-II:4, I:4-II:2)	6.3
174	6.76	55.2	0.257	CC[C@H](C)[C@H](N)C(=O)N[C@H]1CCC(=O)NC[C@@H](C(=O)N[C@@H](Cc2ccc(O)cc2)C(=O)N[C@@H](CCCNC(=N)N)C(=O)N[C@@H](CC(C)C)C(=O)N[C@@H](CCCNC(=N)N)C(=O)N[C@@H](Cc2ccc(O)cc2)C(N)=O)NC(=O)[C@@H]2CCCN2C(=O)[C@@H](NC(=O)[C@@H](N)[C@@H](C)CC)CCC(=O)NC[C@@H](C(=O)N[C@@H](Cc2ccc(O)cc2)C(=O)N[C@@H](CCCNC(=N)N)C(=O)N[C@@H](CC(C)C)C(=O)N[C@@H](CCCNC(=N)N)C(=O)N[C@@H](C)C(N)=O)NC(=O)[C@@H]2CCCN2C1=O (I: H-IEP[Dap]YRLRA-NH2 / II: H-IEP[Dap]YRLRY-NH2; amide I:2-II:4, I:4-II:2)	676
63.1	4.27	33	12.9	CC[C@H](C)[C@H](N)C(=O)N[C@H]1CCC(=O)NCCC[C@@H](C(=O)N[C@@H](Cc2ccc(O)cc2)C(=O)N[C@@H](CCCNC(=N)N)C(=O)N[C@@H](CC(C)C)C(=O)N[C@@H](CCCNC(=N)N)C(=O)N[C@@H](Cc2ccc(O)cc2)C(N)=O)NC(=O)[C@@H]2CCCN2C(=O)[C@@H](NC(=O)[C@@H](N)[C@@H](C)CC)CCC(=O)NCCC[C@@H](C(=O)N[C@@H](Cc2ccc(O)cc2)C(=O)N[C@@H](CCCNC(=N)N)C(=O)N[C@@H](CC(C)C)C(=O)N[C@@H](CCCNC(=N)N)C(=O)N[C@@H](Cc2ccc(O)cc2)C(N)=O)NC(=O)[C@@H]2CCCN2C1=O (I: H-IEP[Orn]YRLRY-NH2 / II: H-IEP[Orn]YRLRY-NH2; amide I:2-II:4, I:4-II:2)	4.9
41.7 to 89.1	11.2 to 37.2	21.8 to 36.1	0.295 to 1.02	CC[C@H](C)[C@H](N)C(=O)N[C@H]1CCC(=O)NC[C@@H](C(=O)N[C@@H](Cc2ccc(O)cc2)C(=O)N[C@@H](CCCN=C(N)N)C(=O)N[C@@H](CC(C)C)C(=O)N[C@@H](CCCN=C(N)N)C(=O)N[C@@H](Cc2ccc(O)cc2)C(N)=O)NC(=O)[C@@H]2CCCN2C(=O)[C@@H](NC(=O)[C@@H](N)[C@@H](C)CC)CCC(=O)NC[C@@H](C(=O)N[C@@H](Cc2ccc(O)cc2)C(=O)N[C@@H](CCCN=C(N)N)C(=O)N[C@@H](CC(C)C)C(=O)N[C@@H](CCCN=C(N)N)C(=O)N[C@@H](Cc2ccc(O)cc2)C(N)=O)NC(=O)[C@@H]2CCCN2C1=O (I: H-IEP[Dap]YRLRY-NH2 / II: H-IEP[Dap]YRLRY-NH2; amide I:2-II:4, I:4-II:2)	87 to 141
631	37.2	52.3	2.34	CC[C@H](C)[C@H](N)C(=O)N[C@H]1CCC(=O)NC[C@@H](C(=O)N[C@@H](Cc2ccc(O)cc2)C(=O)N[C@@H](CCCNC(=N)N)C(=O)N[C@@H](CC(C)C)C(=O)N[C@@H](CCCNC(=N)N)C(=O)N[C@@H](Cc2ccc(O)cc2)C(N)=O)NC(=O)[C@@H]2CCCN2C(=O)[C@@H](NC(=O)[C@@H](N)[C@@H](C)CC)CCC(=O)NC[C@@H](C(=O)N[C@@H](C)C(=O)N[C@@H](CCCNC(=N)N)C(=O)N[C@@H](CC(C)C)C(=O)N[C@@H](CCCNC(=N)N)C(=O)N[C@@H](Cc2ccc(O)cc2)C(N)=O)NC(=O)[C@@H]2CCCN2C1=O (I: H-IEP[Dap]ARLRY-NH2 / II: H-IEP[Dap]YRLRY-NH2; amide I:2-II:4, I:4-II:2)	269
912		-9.5	31.6	CC[C@H](C)[C@H](N)C(=O)N[C@H]1CCC(=O)NC[C@@H](C(=O)N[C@@H](Cc2ccc(O)cc2)C(=O)N[C@@H](CCCNC(=N)N)C(=O)N[C@@H](CC(C)C)C(=O)N[C@@H](C)C(=O)N[C@@H](Cc2ccc(O)cc2)C(N)=O)NC(=O)[C@@H]2CCCN2C(=O)[C@@H](NC(=O)[C@@H](N)[C@@H](C)CC)CCC(=O)NC[C@@H](C(=O)N[C@@H](Cc2ccc(O)cc2)C(=O)N[C@@H](C)C(=O)N[C@@H](CC(C)C)C(=O)N[C@@H](CCCNC(=N)N)C(=O)N[C@@H](Cc2ccc(O)cc2)C(N)=O)NC(=O)[C@@H]2CCCN2C1=O (I: H-IEP[Dap]YALRY-NH2 / II: H-IEP[Dap]YRLAY-NH2; amide I:2-II:4, I:4-II:2)	32
170	5.13	50.2	0.363	CC[C@H](C)[C@H](N)C(=O)N[C@H]1CCC(=O)NC[C@@H](C(=O)N[C@@H](Cc2ccc(O)cc2)C(=O)N[C@@H](CCCNC(=N)N)C(=O)N[C@@H](CC(C)C)C(=O)N[C@@H](CCCNC(=N)N)C(=O)N[C@@H](Cc2ccc(O)cc2)C(N)=O)NC(=O)[C@@H]2CCCN2C(=O)[C@@H](NC(=O)[C@@H](N)[C@@H](C)CC)CCC(=O)NC[C@@H](C(=O)N[C@@H](Cc2ccc(O)cc2)C(=O)N[C@@H](CCCNC(=N)N)C(=O)N[C@@H](CC(C)C)C(=O)N[C@@H](C)C(=O)N[C@@H](Cc2ccc(O)cc2)C(N)=O)NC(=O)[C@@H]2CCCN2C1=O (I: H-IEP[Dap]YRLAY-NH2 / II: H-IEP[Dap]YRLRY-NH2; amide I:2-II:4, I:4-II:2)	427
129	12.9	48.2	0.275	CC[C@H](C)[C@H](N)C(=O)N[C@H]1CCC(=O)NC[C@@H](C(=O)N[C@@H](Cc2ccc(O)cc2)C(=O)N[C@@H](CCCNC(=N)N)C(=O)N[C@@H](CC(C)C)C(=O)N[C@@H](CCCNC(=N)N)C(=O)N[C@@H](Cc2ccc(O)cc2)C(N)=O)NC(=O)[C@@H]2CCCN2C(=O)[C@@H](NC(=O)[C@@H](N)[C@@H](C)CC)CCC(=O)NC[C@@H](C(=O)N[C@@H](Cc2ccc(O)cc2)C(=O)N[C@@H](CCCNC(=N)N)C(=O)N[C@@H](C)C(=O)N[C@@H](CCCNC(=N)N)C(=O)N[C@@H](Cc2ccc(O)cc2)C(N)=O)NC(=O)[C@@H]2CCCN2C1=O (I: H-IEP[Dap]YRARY-NH2 / II: H-IEP[Dap]YRLRY-NH2; amide I:2-II:4, I:4-II:2)	427
